Results on six molecules are retold here after paper PMC12335033 (BMC Oral Health, 2025).

The target of data set [1] is rat type I collagen (Rattus norvegicus, UniProt P02454+P02466). The data set can be described thus: SPR affinity of peptides for type I collagen. The class given is binding. The settings on record: for Rmax: SPR, 1:1 binding; for kon: read-out: 1:1 binding ka; for koff: read-out: Kd (dissociation rate constant). In short, it runs like this:
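Rat type I collagen preconcentrated in sodium acetate (pH 5.0) and amine-coupled to a CM5 chip. Peptide in sodium acetate buffer at five concentrations, 30 µL/min; 100 s contact, 80 s dissociation. Regeneration with glycine 2.0 for 30 s. Three cycles, multicycle kinetics; K_D calculated.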

A short description of data set [2]: TEM/SAED/EDS of calcium phosphate. The format is physicochemical. The settings on record: TEM; 0.1 mM peptide, pH 7.0; control: irregularly shaped aggregates.
In data set [3] the test system is collagen membrane. The data set can be described thus: Calcium ion adsorption by collagen membrane, ICP-MS. Particulars: 0.1 mM peptide, pH 7.0, 37 °C, 7 d, n = 9, p < 0.0001.
The subject of a further data set is type I collagen fiber. The data set can be described thus: Collagen fiber mineralization, TEM/SAED/EDS. Particulars: 0.1 mM peptide, 7 d; for electron density distribution of collagen fiber (TEM): 3.90 mM CaCl2, 3.83 mM Na2HPO4, pH 7.0, 37 °C; for SAED arc-shaped patterns (hkl) of hydroxyapatite: 37 °C, control one ring (300); for calcium and phosphate distribution (EDS) / fiber mineralization: pH 7.0, 37 °C; for fiber mineralization: TEM. In outline:
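Type I collagen fibers self-assembled in 50 mM glycine/200 mM KCl (pH 9.2), room temperature, 20 min, on nickel grids at 37 °C for 12 h, then fixed in 0.05% glutaraldehyde for 1 h. Grids immersed at 37 °C for 7 d in 3.90 mM CaCl₂/3.83 mM Na₂HPO₄ (pH 7.0) with 0.1 mM peptide, changed every 24 h. Peptide-free control. Rinsed, ethanol-dehydrated; TEM, SAED, EDS.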

In data set [4] the test system is collagen membrane. The data set can be described thus: TGA of mineralized collagen membrane. Particulars: 0.1 mM peptide, 37 °C, 7 d; n = 9; p < 0.0001.
Data set [5] can be described thus: Dentin slice remineralization, SEM and tubule plugging rate. Details: species or system human. Particulars: 0.1 mM peptide 12 h; for plugging rate of dentinal tubules vs control: SEM 3,000×, p < 0.0001; for dentinal tubule diameters (SEM surface) / mineral depth in dentin tubules (SEM cross section) / mineral growth on dentin (SEM surface): then artificial saliva pH 7.0, 2 w. In short, it runs like this: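 Human third-molar crown dentin cut to 5 × 5 × 2 mm slices and polished. Etched with 35% phosphoric gel for 30 s, 5.25% NaOCl for 1 min, sonicated 10 min. Soaked in 0.1 mM peptide for 12 h, rinsed, then 2 w in artificial saliva (pH 7.0) refreshed daily. Peptide-free control. SEM of surface and cross-section; plugging rate from open-tubule counts at 3,000×; n = 9; one-way ANOVA with Tukey.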

Data set [6] is described as follows: Mechanical properties of remineralized dentin. Details: species or system human. Particulars: compared with MDP-a group; 2 w mineralization. In outline:
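Nanoindentation of the new mineral layer on dentin slices after 2 w of remineralization, tested alongside sound and etched slices. Conditions: 10 mN force, 10 s loading, 2 s hold, Poisson's ratio 0.28. Five points per sample, nine samples per group. Elastic modulus and microhardness derived from load–displacement curves; one-way ANOVA with Tukey.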

The test system of a further data set is type I collagen. The settings on record: isothermal titration calorimetry and enzyme-linked immunosorbent assays; ref [14] (Lei et al.); cited from earlier work. A general note: In ITC the heat of successive injections is recorded.
Data set [7] concerns the target rat type I collagen (rat, UniProt P02454 152-1207; P02466 86-1125). The data set can be described thus: SPR.

Where a SMILES comes first, the peptide text is derived from it.

Chain of rat type I collagen (rat, UniProt P02454 152-1207; P02466 86-1125) (P02454 152-1207, chain 1 of 2): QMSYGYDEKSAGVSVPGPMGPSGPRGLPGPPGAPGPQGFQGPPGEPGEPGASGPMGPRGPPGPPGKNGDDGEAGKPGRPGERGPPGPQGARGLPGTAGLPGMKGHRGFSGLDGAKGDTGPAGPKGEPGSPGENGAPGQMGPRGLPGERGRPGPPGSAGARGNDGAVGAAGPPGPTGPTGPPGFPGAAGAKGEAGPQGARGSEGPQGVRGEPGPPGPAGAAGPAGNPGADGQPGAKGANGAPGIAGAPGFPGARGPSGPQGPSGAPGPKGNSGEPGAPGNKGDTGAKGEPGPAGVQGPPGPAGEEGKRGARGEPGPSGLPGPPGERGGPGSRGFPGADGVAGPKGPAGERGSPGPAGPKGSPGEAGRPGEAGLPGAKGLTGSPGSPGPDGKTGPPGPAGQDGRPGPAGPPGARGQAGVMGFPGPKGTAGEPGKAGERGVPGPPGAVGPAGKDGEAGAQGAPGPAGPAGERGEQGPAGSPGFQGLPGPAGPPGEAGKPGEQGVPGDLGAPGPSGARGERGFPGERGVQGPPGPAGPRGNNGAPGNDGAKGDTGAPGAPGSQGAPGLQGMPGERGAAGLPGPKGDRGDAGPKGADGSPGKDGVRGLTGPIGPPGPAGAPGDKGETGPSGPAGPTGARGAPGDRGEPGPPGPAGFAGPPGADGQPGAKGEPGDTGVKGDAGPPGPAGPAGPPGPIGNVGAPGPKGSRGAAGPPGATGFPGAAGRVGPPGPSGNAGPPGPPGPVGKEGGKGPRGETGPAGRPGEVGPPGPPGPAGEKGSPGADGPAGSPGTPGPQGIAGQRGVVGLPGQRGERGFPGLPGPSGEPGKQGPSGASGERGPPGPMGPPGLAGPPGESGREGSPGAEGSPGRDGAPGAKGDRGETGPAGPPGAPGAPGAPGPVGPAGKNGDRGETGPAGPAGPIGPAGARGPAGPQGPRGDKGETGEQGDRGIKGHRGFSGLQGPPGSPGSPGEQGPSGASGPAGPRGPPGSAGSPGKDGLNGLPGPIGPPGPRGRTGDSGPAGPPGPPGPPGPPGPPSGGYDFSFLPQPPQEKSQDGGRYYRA
Chain of rat type I collagen (rat, UniProt P02454 152-1207; P02466 86-1125) (P02466 86-1125, chain 2 of 2): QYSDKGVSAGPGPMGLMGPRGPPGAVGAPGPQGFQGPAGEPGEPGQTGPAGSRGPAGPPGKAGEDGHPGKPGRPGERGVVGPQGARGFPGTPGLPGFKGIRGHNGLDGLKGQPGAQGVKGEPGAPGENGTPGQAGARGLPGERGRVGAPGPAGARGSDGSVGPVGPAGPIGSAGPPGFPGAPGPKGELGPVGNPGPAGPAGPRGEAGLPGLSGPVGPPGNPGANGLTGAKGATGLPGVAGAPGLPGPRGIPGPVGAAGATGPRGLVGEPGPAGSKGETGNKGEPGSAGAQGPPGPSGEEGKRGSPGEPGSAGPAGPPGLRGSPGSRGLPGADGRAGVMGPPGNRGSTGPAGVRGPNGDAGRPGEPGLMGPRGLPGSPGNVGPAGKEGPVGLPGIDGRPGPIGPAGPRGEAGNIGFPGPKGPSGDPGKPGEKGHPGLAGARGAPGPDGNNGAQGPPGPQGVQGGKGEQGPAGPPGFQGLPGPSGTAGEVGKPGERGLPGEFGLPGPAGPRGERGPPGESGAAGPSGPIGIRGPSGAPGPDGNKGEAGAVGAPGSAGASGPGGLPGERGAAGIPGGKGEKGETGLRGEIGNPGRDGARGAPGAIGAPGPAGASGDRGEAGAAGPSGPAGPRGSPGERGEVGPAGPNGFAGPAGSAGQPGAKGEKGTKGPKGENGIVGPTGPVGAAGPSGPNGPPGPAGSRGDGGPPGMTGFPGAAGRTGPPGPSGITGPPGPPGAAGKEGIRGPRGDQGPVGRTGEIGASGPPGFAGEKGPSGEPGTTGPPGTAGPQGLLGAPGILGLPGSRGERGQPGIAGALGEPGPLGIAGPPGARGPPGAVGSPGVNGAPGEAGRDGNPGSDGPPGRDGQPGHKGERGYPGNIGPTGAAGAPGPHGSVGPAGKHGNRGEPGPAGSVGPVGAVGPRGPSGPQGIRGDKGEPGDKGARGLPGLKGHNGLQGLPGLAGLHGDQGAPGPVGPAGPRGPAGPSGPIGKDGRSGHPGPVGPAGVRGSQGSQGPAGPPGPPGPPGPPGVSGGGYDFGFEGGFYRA

In the case of `CC(C)C[C@H](NC(=O)[C@H](CC(N)=O)NC(=O)[C@H](CS)NC(=O)[C@H](CO)NC(=O)[C@H](CCC(=O)O)NC(=O)[C@H](CCCCN)NC(=O)[C@@H]1CCCN1C(=O)[C@@H](N)CS)C(=O)N[C@@H](Cc1ccccc1)C(=O)N[C@H](C(=O)N[C@@H](CC(C)C)C(=O)N[C@@H](CCCCN)C(=O)N[C@@H](CC(=O)O)C(=O)N[C@@H](CC(=O)O)C(=O)N[C@@H](CO)C(=O)N[C@@H](CO)C(=O)N[C@@H](CC(=O)O)C(=O)N[C@@H](CO)C(=O)N[C@@H](CO)C(=O)N[C@@H](CC(=O)O)C(=O)N[C@@H](CO)C(=O)N[C@@H](CO)C(=O)O)C(C)C` [MDP-3DSS] (H-CPKESCNLFVLKDDSSDSSDSS-OH; N-terminus and C-terminus assumed), on rat type I collagen [1], the Rmax stood at 65526.7 RU, the kon worked out at 30800 M⁻¹ s⁻¹ and the koff amounted to 0.58 s⁻¹. Further, the morphology of particles entry in data set [2] is “aggregated particles arranged in loose chains”. Further, in the data set on collagen membrane [3], the “calcium ion adsorption by collagen membrane, MDP-3DSS vs MDP-a” value is listed as “promoted the adsorption of calcium ions by collagen more effectively than MDP-a”. In the data set with type I collagen fiber, the “electron density distribution of collagen fiber (TEM)” value is “uniform and dense electron distribution, with significantly increased electron density, indicating a highly mineralized structure”; the “SAED arc-shaped patterns (hkl) of hydroxyapatite” value was 002,112,401,122; the “calcium and phosphate distribution (EDS)” value is “highly concentrated along the fiber axis, with a minimal presence of these ions outside the fiber”; the fiber mineralization result is “evident fiber mineralization”. Moreover, the “residual mineral content (TGA)” value with collagen membrane [4] is listed as “highest residual mineral content”. Further, the “plugging rate of dentinal tubules vs control” value in data set [5] (artificial saliva 2 w, n = 9) is “increased significantly”. In addition, in [5] (artificial saliva 2 w, n = 9, p = 0.0019), the “plugging rate of dentinal tubules, MDP-3DSS vs MDP-a” value is “greater plugging rate of dentinal tubules”. In addition, in data set [5], the “dentinal tubule diameters (SEM surface)” value is reported as “significantly reduced”; the “mineral depth in dentin tubules (SEM cross section)” value was found to be 7 μm; the “mineral growth on dentin (SEM surface)” value is “dense mineral growth was observed on the surface and inside the dentinal tubules”. In addition, in [6], the “elastic modulus and microhardness relative to sound dentin” value is recorded as “closer to those of sound dentin group”.
With `CC(C)C[C@H](NC(=O)[C@H](CC(N)=O)NC(=O)[C@H](CS)NC(=O)[C@H](CO)NC(=O)[C@H](CCC(=O)O)NC(=O)[C@H](CCCCN)NC(=O)[C@@H]1CCCN1C(=O)[C@@H](N)CS)C(=O)N[C@@H](Cc1ccccc1)C(=O)N[C@H](C(=O)N[C@@H](CC(C)C)C(=O)N[C@@H](CCCCN)C(=O)N[C@@H](CC(=O)O)C(=O)O)C(C)C` [CBP1495, reference compound] (H-CPKESCNLFVLKD-OH; N-terminus and C-terminus assumed), on rat type I collagen [1], the Rmax is on record as 190942.7 RU, the kon was 10600 M⁻¹ s⁻¹ and the koff turned out to be 0.624 s⁻¹. The “binding to type I collagen” value in the data set on type I collagen is on record as “can bind to type I collagen with strong affinity”.
Take `CC(C)C[C@H](NC(=O)[C@H](Cc1c[nH]c2ccccc12)NC(=O)[C@H](CS)NC(=O)[C@H](CO)NC(=O)[C@H](Cc1c[nH]c2ccccc12)NC(=O)[C@H](Cc1c[nH]c2ccccc12)NC(=O)[C@H](CC(=O)O)NC(=O)[C@@H](N)CS)C(=O)N[C@@H](CC(=O)O)C(=O)N[C@H](C(=O)N[C@@H](CC(C)C)C(=O)N[C@@H](CCCCN)C(=O)N[C@@H](CC(=O)O)C(=O)O)C(C)C` [MDP-a] (H-CDWWSCWLDVLKD-OH; N-terminus and C-terminus assumed): at rat type I collagen [1], the Rmax is recorded as 53152.0 RU, the kon is 32900 M⁻¹ s⁻¹ and the koff was determined as 0.594 s⁻¹. Moreover, the morphology of particles entry in data set [2] is “uneven, dense, spherical aggregated particles”. Also, in the data set on type I collagen fiber, the “electron density distribution of collagen fiber (TEM)” value is “increase in electron density, the distribution along the collagen fiber was notably uneven, with a substantial amount of electrons present outside the fiber”; the “SAED arc-shaped patterns (hkl) of hydroxyapatite” value was 002,300; the “calcium and phosphate distribution (EDS)” value is “more scattered along the fiber axis”; the fiber mineralization entry was “evident fiber mineralization”. The “plugging rate of dentinal tubules vs control” value in [5] (artificial saliva 2 w, n = 9) is reported as “increased significantly”. Further, in data set [5], the “dentinal tubule diameters (SEM surface)” value is given as “significantly reduced”; the “mineral depth in dentin tubules (SEM cross section)” value is 7 μm; the “mineral growth on dentin (SEM surface)” value was “dense mineral growth was observed on the surface and inside the dentinal tubules”.

B1: CBP1495 (peptide)
peptide: CPKESCNLFVLKD
What is called Kd is the concentration at which binding is half-saturated. A low value points to a tighter complex. In the data set with rat type I collagen [7], B1 showed a Kd of 59 µM.

B2: MDP-a (peptide)
peptide: CDWWSCWLDVLKD
In the case of B2, the Kd with rat type I collagen [7] came out at 18 µM.

B3: MDP-3DSS (peptide)
peptide: CPKESCNLFVLKDDSSDSSDSS
Take B3: in the data set with rat type I collagen [7], the Kd was 18.9 µM.
